Measurements: ChEMBL document CHEMBL4699557, “Structure activity relationship of novel antiviral nucleosides against Enterovirus A71” (Bioorg Med Chem Lett, 2020)
Activity calls are given as the source filed them. The calls are words filed in the database; no cut-off is given here.

Assays:
[1] = tested on: RD; assay: Cytotoxicity against human RD cells by microscopic based visual inspection method; type: cell-based
[2] = biological target: 5-hydroxytryptamine receptor 2B (Homo sapiens, UniProt P41595); assay: Binding affinity to 5HT2B (unknown origin)
[3] = tested on: RD; assay: Cytotoxicity against human RD cells by neutral red uptake assay; type: cell-based
[4] = Selectivity index, ratio of CC50 for human RD cells to EC50 for Enterovirus D68 US/KY/14-18953 strain; type: toxicity
Method in brief: (§1)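 Selectivity index calculated as CC50/EC50, both from the same cell line and the same read-out (visual or neutral red).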

[5] = tested on: Vero 76; assay: (§2) Cytotoxicity against monkey Vero 76 cells by neutral red uptake assay; type: cell-based; settings: chlorocebus sabaeus, vero 76
[6] = tested on: Enterovirus A71; assay: microbe, parasite or virus in culture; type: functional, organism-based; settings: Enterovirus A, Tainin/4643/98, Vero 76, 72 h
[7] = tested on: Vero 76; assay: (§3) Cytotoxicity against monkey Vero 76 cells by microscopic analysis; type: cell-based; settings: chlorocebus sabaeus, vero 76
[8] = Selectivity index, ratio of CC50 for human RD cells to EC50 for Enterovirus D68 US/KY/14-18953 by neutral red uptake assay; type: toxicity; settings: read-out: Ratio CC50/EC50; method in brief: as §1
[9] = in vitro; settings: monkey, Vero 76 cells
[10] = tested on: enterovirus D68; assay: Antiviral activity against Enterovirus D68 US/KY/14-18953 infected in RD cells assessed as reduction in virus yield by visual inspection method; type: functional, organism-based; settings: Enterovirus D, US/KY/14-18953, RD
Method in brief: (§4)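 Cell-based inhibition of virus replication. Vero 76 cells for Coxsackie B3 and poliovirus 1; RD cells for enterovirus 68. Two read-outs: visual scoring of virus yield reduction and neutral red uptake for cytopathic effect. EC50 is reported, and EC90 for some visual values.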

[11] = tested on: enterovirus D68; assay: Antiviral activity against Enterovirus D68 US/KY/14-18953 strain infected in RD cells assessed as reduction in virus-induced cytopathic effect by neutral red uptake assay; type: functional, organism-based; settings: Enterovirus D, US/KY/14-18953, RD; method in brief: as §4
[12] = in vitro; settings: monkey, Vero 76 cells; remark: listed apart in the source
[13] = tested on: Tacaribe virus; assay: Antiviral activity against Tacaribe virus; type: functional, organism-based; settings: Mammarenavirus tacaribeense
[14] = tested on: Poliovirus 1; assay: Antiviral activity against Poliovirus 1 Mahoney infected in monkey Vero 76 cells assessed as reduction in virus-induced cytopathic effect by neutral red uptake assay; type: functional, organism-based; settings: Enterovirus C; method in brief: as §4
[15] = tested on: Enterovirus A71; assay: microbe, parasite or virus in culture; type: functional, organism-based, Tainin/4643/98, Vero 76; settings: Enterovirus A; for EC50: Tainin/4643/98, Vero 76, 72 h
[16] = tested on: Poliovirus 1; assay: Antiviral activity against Poliovirus 1 Mahoney infected in monkey Vero 76 cells assessed as reduction in virus yield by visual inspection method; type: functional, organism-based; settings: Enterovirus C; method in brief: as §4
[17] = tested on: Coxsackievirus; assay: Antiviral activity against Coxsackie virus B3 HA 201 933 infected in Vero 76 cells assessed as reduction in virus yield by visual inspection method; type: functional, organism-based; settings: B3 HA 201 933, Vero 76; method in brief: as §4
[18] = tested on: Coxsackievirus; assay: Antiviral activity against Coxsackie virus B3 HA 201 933 infected in Vero 76 cells assessed as reduction in virus-induced cytopathic effect by neutral red uptake assay; type: functional, organism-based; settings: B3 HA 201 933, Vero 76; method in brief: as §4
[19] = tested on: Respiratory syncytial virus; assay: Antiviral activity against Respiratory syncytial virus; type: functional, organism-based
[20] = as §2; type: cell-based; settings: chlorocebus sabaeus, Vero 76 cells
[21] = as §3; type: cell-based; settings: chlorocebus sabaeus, Vero 76 cells
[22] = tested on: Enterovirus A71; assay: Antiviral activity against Enterovirus 71; type: functional, organism-based; settings: Enterovirus A
[23] = Selectivity index, ratio of CC50 for monkey Vero 76 cells to EC50 for Poliovirus 1 Mahoney by neutral red uptake assay; type: toxicity; settings: read-out: Ratio CC50/EC50; method in brief: as §1
[24] = Selectivity index, ratio for CC50 of monkey Vero 76 cells to EC50 for Coxsackie virus B3 HA 201 933 by neutral red uptake assay; type: toxicity; settings: read-out: Ratio CC50/EC50; method in brief: as §1
[25] = Selectivity index, ratio for CC50 of monkey Vero 76 cells to EC50 for Coxsackie virus B3 HA 201 933 by visual inspection method; type: toxicity; settings: read-out: Ratio CC50/EC50; method in brief: as §1
[26] = Selectivity index, ratio of CC50 for monkey Vero 76 cells to EC50 for Poliovirus 1 Mahoney; type: toxicity; settings: read-out: Ratio CC50/EC50; method in brief: as §1
[27] = Inhibition of capsid protein VP1 in Enterovirus 71; parameters: species or system Enterovirus A71

Sequence of 5-hydroxytryptamine receptor 2B (P41595 whole entry): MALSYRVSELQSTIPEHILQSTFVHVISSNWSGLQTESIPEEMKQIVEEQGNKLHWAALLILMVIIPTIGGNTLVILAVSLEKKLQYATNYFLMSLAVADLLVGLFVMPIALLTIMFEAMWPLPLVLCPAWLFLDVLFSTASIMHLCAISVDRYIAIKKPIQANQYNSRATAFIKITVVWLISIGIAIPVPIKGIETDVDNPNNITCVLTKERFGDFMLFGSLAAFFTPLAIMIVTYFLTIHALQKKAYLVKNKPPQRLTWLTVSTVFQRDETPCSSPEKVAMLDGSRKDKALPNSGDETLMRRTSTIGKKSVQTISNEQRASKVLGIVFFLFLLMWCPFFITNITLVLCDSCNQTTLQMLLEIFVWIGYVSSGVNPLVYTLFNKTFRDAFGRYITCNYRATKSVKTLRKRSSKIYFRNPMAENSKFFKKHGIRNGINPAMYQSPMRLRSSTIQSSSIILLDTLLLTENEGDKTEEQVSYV

SMILES | CC50 [1] | CC50 [3] | CC50 [5] | EC50 [6] | CC50 [7] | selectivity ratio [8] | selectivity ratio [9] | EC50 [11] | selectivity ratio [12] | EC50 [15] | other results
CC(C)[C@@H](Nc1nc(Cl)nc2c1ncn2[C@H]1[C@H](O)[C@H](O)[C@]2(CF)C[C@H]12)C1CC1 | 42 µM | 42 µM | 33 µM | 3 µM | 36 µM | 2.6 | 11 | 16 µM | 10 |  | Ki [2]: 0.934 µM; selectivity ratio ([4]; read-out: Ratio): 5.4; EC90 [10]: 7.7 µM
OC[C@@]12C[C@@H]1[C@@H](n1cnc3c(NC(C4CC4)C4CC4)nc(Cl)nc31)[C@H](O)[C@@H]2O |  |  | 68 µM |  | > 100 µM |  |  |  |  |  | Activity [13]: inactive
CC(C)[C@@H](Nc1nc(Cl)nc2c1ncn2[C@H]1[C@H](O)[C@H](O)[C@]2(CO)C[C@H]12)C1CC1 | > 100 µM | > 100 µM | 24 µM | 9.1 µM | 24 µM |  |  | 32 µM |  |  | EC50 [14]: 27 µM; EC90 ([15]; Tainin/4643/98, Vero 76, time 72 hrs): 7.7 µM; EC50 [16]: 28 µM; EC50 [17]: 16 µM; EC50 [18]: 16 µM; EC50 [10]: 32 µM
O[C@@H]1[C@H](O)[C@@H]2C[C@@H]2[C@H]1n1cnc2c(NC(C3CC3)C3CC3)nc(Cl)nc21 | 41 µM | 41 µM | 34 µM | 3.4 µM | > 100 µM | 4.4 | 10 | 9.3 µM | > 28 | 3.6 µM | selectivity ratio ([4]; read-out: Ratio): 2.7; Activity [19]: inactive; EC90 [10]: 15 µM
CC(C)[C@@H](Nc1nc(I)nc2c1ncn2[C@H]1[C@H](O)[C@H](O)[C@]2(CO)C[C@H]12)C1CC1 |  |  | 46 µM | 20 µM | 100 µM |  | 2.3 |  | 5.6 | 18 µM | Ki [2]: 0.17 µM
OC[C@@]12C[C@@H]1[C@@H](n1ccc3c(NC(C4CCC4)C4CCC4)nc(Cl)nc31)[C@H](O)[C@@H]2O |  |  |  |  |  |  | 3.6 |  | > 3.1 | 32 µM | CC50 [20]: 86 µM; CC50 [21]: > 100 µM
OC[C@H]1O[C@@H](n2cnc3c(NCc4cccc(C(F)(F)F)c4)ncnc32)[C@H](O)[C@@H]1O |  |  |  |  |  |  |  |  |  |  | EC50 [22]: 0.068 µM
CC(C)S(=O)(=O)n1c(N)nc2ccc(/C(=N/O)c3ccccc3)cc21 [ENVIROXIME] | 4.2 µM | 1.5 µM |  |  |  | 47 |  | 0.032 µM |  |  | EC50 [14]: < 0.01 µM; selectivity ratio [23]: > 490; selectivity ratio ([4]; read-out: Ratio CC50/EC50): 130; EC50 [16]: 0.015 µM; selectivity ratio [24]: > 450; EC50 [17]: < 0.01 µM; selectivity ratio [25]: > 1000; EC50 [18]: < 0.01 µM; EC50 [10]: 0.032 µM; selectivity ratio [26]: > 670
CCn1nnc(-c2ccc(OCCC(C)CCN3CCN(c4ccncc4)C3=O)cc2)n1 (stereo not drawn) |  |  |  |  |  |  |  |  |  |  | IC50 [27]: 0.0008 µM
